# Source: PubChem BioAssay
# In the library only some 0.79% were active in any assay of this set; here they are far more common.
# bIAP act = increases bovine intestinal alkaline phosphatase activity; purified bovine IAP, CDP-star luminescence, 30 min; active compounds read high; fold of DMSO-control signal, blank-subtracted; activation factor at 20 µM; 0.17% of 200,000 active; AID 1016;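 active = activation factor of 2 or more at 20 µM, a signal rise over negative controls twice the positive control's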
# bIAP inhibitor = blocks bovine intestinal alkaline phosphatase activity. purified bovine IAP, CDP-star luminescence, 30 min. inhibition, % at 20 µM. 190,000 tested, under 10 active. AID 1019;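 active = over 50% inhibition of intestinal alkaline phosphatase at 20 µM in the single-dose screen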
#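 Incubation: 30 min reaction at room temperature / Material: purified bovine intestinal alkaline phosphatase (IAP) enzyme / Input: enzyme at 1/65,000,000 dilution / Dosing: 20 µM single dose / Signal: CDP-star luminescence signal / Reagent: CDP-star chemiluminescent phosphatase substrate, 30 µM final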
# hIAP activ = human IAP activation | P09923 | purified human IAP, CDP-Star luminescence, 30 min; active compounds read high; 1 = vehicle-only enzyme, 0 = enzyme-free background | activation factor at 10 µM | 0.16% of 330,000 active;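 active = activation factor of the enzyme at least 2-fold when tested at 20 µM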
# Target sequence (P09923 whole entry, looked up): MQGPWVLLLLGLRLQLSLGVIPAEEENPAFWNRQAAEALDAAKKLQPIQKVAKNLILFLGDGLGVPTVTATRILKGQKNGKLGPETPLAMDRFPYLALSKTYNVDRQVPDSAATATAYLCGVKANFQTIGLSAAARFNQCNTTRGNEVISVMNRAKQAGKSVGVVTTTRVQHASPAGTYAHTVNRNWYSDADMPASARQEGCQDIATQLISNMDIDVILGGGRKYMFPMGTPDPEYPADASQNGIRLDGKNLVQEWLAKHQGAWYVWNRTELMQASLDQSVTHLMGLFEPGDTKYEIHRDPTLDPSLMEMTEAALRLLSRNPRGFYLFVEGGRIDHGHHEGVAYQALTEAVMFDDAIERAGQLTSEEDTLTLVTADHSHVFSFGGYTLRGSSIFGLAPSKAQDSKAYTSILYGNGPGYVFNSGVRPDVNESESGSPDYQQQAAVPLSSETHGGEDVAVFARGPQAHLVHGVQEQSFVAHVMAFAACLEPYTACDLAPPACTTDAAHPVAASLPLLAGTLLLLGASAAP
# hIAP inh = human IAP inhibition. 0.12% of 330,000 active. inhibition, % at 10 µM. P09923. purified IAP, CDP-Star luminescence, 30 min;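 active = inhibition reaching a set limit with compound at 10 µM in the primary screen, cut at about 35% in these data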
# mIAP inh = mouse IAP inhibition; purified mouse IAP, CDP-Star luminescence, 30 min; inhibition, % at 10 µM; 0.2% of 330,000 active;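 active = inhibition of at least 40% at 10 µM in the primary screen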
# mIAP act = mouse IAP activation; activation factor at 10 µM; muIAP, CDP-Star luminescence, 30 min; active compounds read high; 1 = vehicle-only enzyme signal, 0 = enzyme-free wells; 0.24% of 330,000 active;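 active = activation factor of at least 2 at 20 µM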
#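 System: mouse IAP enzyme. Reagent: CDP-Star chemiluminescent phosphatase substrate. Benchmarks: DMSO wells, no-enzyme wells. Times: 30 min enzyme-substrate-compound incubation at room temperature. Detection: luminescence from enzymatic CDP-Star hydrolysis. Doses: test compounds delivered from DMSO solution.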
# Numbers stand for hits; i = inactive; nt = no result shown.
SMILES,bIAP act,bIAP inhibitor,hIAP activ,hIAP inh,mIAP inh,mIAP act
Cc1csc2c(N3CCN(C(=O)Nc4ccc(Cl)c(Cl)c4)CC3)ncnc12,nt,nt,i,i,i,2.4
O=C(Nc1ccc(Cl)c(Cl)c1)Nc1cc(C(=O)NC2CC2)ccc1Cl,i,i,i,i,i,2.2
O=C(NCc1ccco1)c1ccccc1Br,i,i,i,i,i,i
O=C(O)c1ccc(S(=O)(=O)N2CCC(NC(=O)C3CCCCC3)CC2)cc1,nt,nt,i,i,i,i
COC(=O)[C@@H]1Cc2c([nH]c3ccccc23)C(C)(C)N1C(=O)CCl,nt,nt,i,i,i,i
Cc1cc(C)c(S(=O)(=O)Nc2ccc(O)c(Sc3ncn[nH]3)c2)c(C)c1,i,i,i,i,69,i
CC(C)(C)OC(=O)[C@H](Cc1ccccc1)NC(=O)c1nc[nH]c1C(=O)N1CCN(C(=O)OC(C)(C)C)CC1,nt,nt,i,i,41,i
CCc1ccc(NC(=O)C2CCN(S(=O)(=O)c3ccc4c(c3)CC(C)N4C(C)=O)CC2)cc1 (stereo unspecified),nt,nt,i,i,i,2.1
CC(c1ccccc1)N1CCn2c(nc3cc(NC(=O)NC4CCCCC4)ccc32)C1 (stereo unspecified),2.5,i,nt,nt,nt,nt
Cc1ccccc1OCc1nc2c3cnn(C)c3ncn2n1,i,i,i,i,i,i
CCCCNS(=O)(=O)CCNCc1ccco1,nt,nt,nt,nt,i,i
Cc1c(OC(C)C(=O)NCC(O)c2ccccc2)ccc2c3c(c(=O)oc12)CCC3 (stereo unspecified),nt,nt,i,i,i,i
COc1ccc(NC(=O)CN(C)C(=O)c2c(-c3c(F)cccc3Cl)noc2C)cc1,nt,nt,i,i,i,i
Cc1cccc(NC(=O)COC(=O)c2ccccc2-c2nc3ccccc3s2)c1C,5.2,i,i,i,i,i
CN(Cc1ccc(F)cc1)C(=O)CNC(=O)c1ccc2c(c1)OCO2,nt,nt,i,i,i,i
CC(=O)N1CCN(c2ncnc3ccccc23)CC1,nt,nt,i,i,i,i
CCCOC(=O)c1ccc(NC(=O)Oc2ccccc2)cc1,2.6,i,i,i,i,i
CCOC(=O)CN1NC2(CCCCCCC2)NC1=S,nt,nt,i,i,i,i
CCN(CC)CC(C)OC(=O)c1ccccc1Cl (stereo unspecified),i,i,i,i,i,i
N#Cc1sc2nc(-c3ccccc3)cc(-c3ccco3)c2c1N,i,i,i,i,48,i
Cc1cc(/C=N/n2cnnc2)c(C)n1-c1ccc(OCc2ccc(Cl)cc2Cl)cc1,2.5,i,i,i,i,i
O=C(CSCc1ccco1)N1CCc2ccccc21,nt,nt,i,i,i,i
COc1ccc(CCNC(=O)CSc2cn(Cc3cccc(C)c3)c3ccccc23)cc1OC,i,i,i,i,i,2.2
CC(Sc1nn(-c2ccccc2)c(=S)s1)C(=O)NCC1CCCO1 (stereo unspecified),nt,nt,i,i,i,i
S=C(Nc1ccccc1Oc1ccccc1)NC1CCCC1,i,i,i,i,i,i
SMILES,bIAP act,bIAP inhibitor,hIAP activ,hIAP inh,mIAP inh,mIAP act
CCCCNC(=S)Nc1ccc(Oc2ccccc2)cc1,i,i,i,i,i,2.35
CCCCNC(=O)CSc1nc2cc3c(cc2c(=O)n1CCC(=O)NCCc1ccc(OC)c(OC)c1)OCO3,2,i,i,i,i,i
Cc1cc(NC(=O)Nc2ccccc2F)ccc1Br,i,i,i,i,i,3.05
CCOc1ccc(NC(=S)NC(=O)/C=C/c2ccco2)cc1,nt,nt,i,i,i,i
COc1cccc(NC(=O)Nc2ccc(Cc3ccncc3)cc2)c1,i,i,i,i,i,4.6
CC(=O)Nc1ccc(SCC(=O)NNC(=O)CN(C)S(=O)(=O)c2ccc(C)cc2)cc1,nt,nt,i,i,i,i
CSC1=NNC(c2ccc(C(C)(C)C)cc2)=NN1,nt,nt,i,i,i,i
Fc1ccc(C2CC(c3cccs3)=NN2c2ccccc2)cc1 (stereo unspecified),i,i,i,i,i,2.3
CC(C)C[C@@]12C(=O)N(c3cccc(Br)c3)C(=O)N1[C@H](c1ccc(Cl)cc1)[C@@H]1C(=O)N(C3CCCCC3)C(=O)[C@@H]12,nt,nt,i,i,46,i
CCCCCCc1ccc(N2C[C@H](CCCCC)[C@@H](CC(=O)NCc3ccc(OC)cc3)C2=O)cc1,nt,nt,i,i,i,2.25
S=C(NCCSCc1c(Cl)cccc1Cl)Nc1ccccc1,i,i,i,i,i,2.5
Cc1ccc(NC(=O)N/C=C/c2ccccc2)cc1,i,i,i,i,i,2.2
COc1ccc(-c2csc(NC(=S)NC(=O)c3ccccc3)n2)cc1Br,nt,nt,i,i,i,i
CCOc1ccc(CCNC(=O)COC(=O)c2cc(OC)c(OC)cc2[N+](=O)[O-])cc1OCC,nt,nt,i,i,i,i
CN1CCN(C(=O)/C(=C\c2cccnc2)NC(=O)c2cccc(Br)c2)CC1,nt,nt,i,i,i,i
O=C1NCCN/C1=C\C(=O)c1cccc(Br)c1,nt,nt,i,i,i,i
CCn1c(CNC(=O)c2cccnc2)cc2ccccc21,nt,nt,i,i,i,i
COc1cc(NC(=O)c2ccc3c(c2)OCO3)c2ncccc2c1,10.6,i,i,i,i,i
CCN(CC(=O)NCc1ccc(Cl)cc1)C(=O)CSCC(=O)Nc1cccc(C)c1,nt,nt,i,i,i,i
COc1ccc(CNC(=S)NC(C)CCc2ccccc2)cc1 (stereo unspecified),i,i,i,i,i,2.4
Cc1ccc(NC(=S)NCc2ccc3[nH]c4c(c3c2)CCCC4)cc1,i,i,i,i,i,2.4
Cc1ccc(SCCNC(=S)Nc2ccccc2)cc1,i,i,i,i,i,2.2
Cc1ccc(NC2=NC3(CCCCC3)N=C(N)N2)c(C)c1,3.7,i,i,i,i,i
Cc1ccc(-c2nnn(CC(=O)N(CC(=O)NC3CCCC3)c3ccccc3F)n2)o1,nt,nt,i,i,i,i
O=C(c1cccc([N+](=O)[O-])c1)N1CCCC(C(=O)N2CCc3ccccc3C2)C1 (stereo unspecified),nt,nt,i,i,i,i
SMILES,bIAP act,bIAP inhibitor,hIAP activ,hIAP inh,mIAP inh,mIAP act
Cc1cnc(NC(=O)Cc2ccc(C)c(C)c2)s1,nt,nt,i,i,i,i
S=C(Nc1ccc(Br)cc1)NC1CCCC1,i,i,i,i,i,2.07
CCN(CC(=O)NCc1ccc(F)cc1)Cc1nc2ccccc2c(=O)[nH]1,2,i,i,i,i,i
Cc1cc(C)cc(NC(=S)NCCSc2ccc(Cl)cc2)c1,i,i,i,i,i,2.3
C#CCOCCOCCOCCNc1nc(N2CCN(C(=O)[C@H](Cc3cc4ccccc4[nH]3)n3cc([C@@H](N)C(C)CC)nn3)CC2)nc(N2CCN(C(=O)[C@H](Cc3cc4ccccc4[nH]3)n3cc([C@@H](N)Cc4ccc(O)cc4)nn3)CC2)n1 (stereo partly specified),2.2,i,i,i,i,2.1
Cc1cc(C)c(NC(=S)NC(NC(=O)c2ccccc2)C(Cl)(Cl)Cl)c(C)c1 (stereo unspecified),i,i,i,i,i,2.52
COc1ccc(Cl)cc1NC(=O)CN1CCC(n2nnc3cc(C)ccc32)CC1,5.3,i,i,i,i,i
CC(Sc1nnc(Cc2ccccc2)o1)C(=O)NC1(C#N)CCCCC1 (stereo unspecified),nt,nt,i,i,i,i
